Here are results for 48 compounds from ChEMBL document CHEMBL1143088, “Non-acidic pyrazole EP1 receptor antagonists with in vivo analgesic efficacy” (Bioorg Med Chem Lett, 2008).

A short description of data set [1]: Clearance in blood in rat at 10 mL/h/kg, iv. Format: ADME, organism-based. The following applies: whole blood. In outline: (§1)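 Male rats (n = 1 per compound) dosed iv at 10 mL/h/kg over 1 h via femoral vein cannula, target 1 mg free compound/kg, formulated at 0.1 mg/mL in 0.9% saline with 2% DMSO and 10–20% Kleptose (some with a molar equivalent NaOH), filtered before dosing.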

Data set [2] can be described thus: Volume of distribution at steady state in rat at 10 mL/h/kg, iv. It is filed as ADME, organism-based. The following applies: in vivo, read-out: Vdss. The gist of the method: as §1
Data set [3] deals with T1, Prostaglandin E2 receptor EP1 subtype (Homo sapiens, UniProt P34995).
T1 sequence (P34995 whole entry): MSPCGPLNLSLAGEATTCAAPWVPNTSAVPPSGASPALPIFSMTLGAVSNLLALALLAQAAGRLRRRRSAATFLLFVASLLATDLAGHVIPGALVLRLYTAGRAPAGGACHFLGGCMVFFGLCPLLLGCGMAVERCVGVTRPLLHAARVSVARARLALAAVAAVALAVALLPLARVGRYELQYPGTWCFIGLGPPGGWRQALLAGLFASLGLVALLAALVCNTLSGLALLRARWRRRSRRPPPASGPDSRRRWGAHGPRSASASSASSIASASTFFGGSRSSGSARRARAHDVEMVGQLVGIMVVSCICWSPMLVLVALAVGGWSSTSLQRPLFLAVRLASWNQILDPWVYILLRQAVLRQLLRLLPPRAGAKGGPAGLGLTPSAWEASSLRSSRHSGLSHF
Kind of data set: Displacement of [3H]PGE2 from human PGE2-EP1 receptor expressed in CHO-K1 cells. It is filed as cell-based. Background: In a radioligand displacement assay an active substance lowers the binding of a labelled ligand.

A short description of data set [4]: Distribution coefficient, logD at pH 7.4. Format: physicochemical. Conditions: octanol/water. The gist of the method: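 Distribution coefficient between n-octanol and water buffered to pH 7.4; log10 of ratio of equilibrium concentrations of all species.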
Data set [5] is described as follows: Half life in rat at 10 mL/h/kg, iv. It is filed as ADME, organism-based. Conditions: in vivo. In outline:
as §1

What is called clearance is a measure of how efficiently the substance is removed, as volume per time. In general, IC50 refers to the concentration that inhibits the measured activity by half. The term logD denotes lipophilicity at a set pH, counting ionised and neutral species. In the case of `Cc1cc(NC(=O)OCc2ccccn2)nn1Cc1cc(Cl)ccc1OCc1ccccc1`, in data set [1], the clearance was found to be 98 mL/min/kg. The Vd in data set [2] is 3 L/kg. Moreover, the IC50 in data set [3] was 79.4 nM. Further, in data set [4], the pH-dependent lipophilicity (logD) came out at 3.1.
`Cc1cc(NC(=O)CC(C)(C)C)nn1Cc1cc(Cl)ccc1OCc1ccccc1` had a concentration for half-maximal inhibition (IC50) in data set [3] of 10 nM. In data set [4], the logD was more than 3.7.
For `Cc1cc(NC(=O)C2CCCC2)nn1Cc1cc(Cl)ccc1OCc1ccccc1` the same measures were 15.8 nM and 3.5.
With `Cc1cc(NC(=O)C(C)C)nn1Cc1cc(Cl)ccc1OCc1ccccc1`, in data set [3], the concentration for half-maximal inhibition (IC50) is 25.1 nM. The compound also yielded a logD in data set [4] of more than 3.7.
`Cc1cc(C(=O)NCc2cccnc2)nn1Cc1cc(Cl)ccc1OCc1ccccc1` showed an IC50 in data set [3] of 50.1 nM. In data set [4], this compound had a logD of more than 3.7.
The matching figures for `Cc1cc(NC(=O)C(F)(F)c2ccccc2)nn1Cc1cc(Cl)ccc1OCc1ccccc1`: 39.8 nM and more than 3.7.
In turn, `Cc1cc(NC(=O)C(C)(C)c2ccccc2)nn1Cc1cc(Cl)ccc1OCc1ccccc1` had an IC50 in data set [3] of 63.1 nM. Also, the logD in data set [4] was more than 3.7.
For `Cc1cc(C(=O)Nc2cccc(F)c2)nn1Cc1cc(Cl)ccc1OCc1ccccc1` the same measures were 200 nM and 2.8.
The matching figures for `Cc1cc(NC(=O)OCc2ccccc2)nn1Cc1cc(Cl)ccc1OCc1ccccc1`: 79.4 nM and 3.1.
With `Cc1cc(NC(=O)c2ccccc2)nn1Cc1cc(Cl)ccc1OCc1ccccc1`, in data set [1], the clearance worked out at 50 mL/min/kg. Further, in data set [3], the concentration for half-maximal inhibition (IC50) was 15.8 nM. In data set [4], this compound showed a logD of more than 3.7.
The compound `O=C(Nc1ccn(Cc2cc(Cl)ccc2OCc2ccccc2)n1)c1ccccc1` showed an IC50 in data set [3] of 251 nM.
In the case of `Cc1cc(NC(=O)OC2CCOCC2)nn1Cc1cc(Cl)ccc1OCC(C)C`, in data set [3], the IC50 is 63.1 nM. For the same compound, in data set [4], the logD came to 3.4.
The matching figures for `Cc1cc(NC(=O)OC(C)(C)C(F)(F)F)nn1Cc1cc(Cl)ccc1OCC(C)C`: 50.1 nM and 3.5.
As to `Cc1cc(C(=O)NN2CCCCC2)nn1Cc1cc(Cl)ccc1OCC(C)C`, in data set [3], the half-maximal inhibitory concentration (IC50) is 200 nM. Besides, the logD in data set [4] is 3.3.
Regarding `Cc1cc(NC(=O)OCC(C)C)nn1Cc1cc(Cl)ccc1OCc1ccccc1`, the clearance in data set [1] is 124 mL/min/kg. The Vd in data set [2] came out at 3.9 L/kg. The IC50 in data set [3] was 25.1 nM. Further, the log distribution coefficient (logD) in data set [4] is 3.3.
In data set [3], `Cc1cc(C(=O)Nc2ccc(F)cc2)nn1Cc1cc(Cl)ccc1OCc1ccccc1` gave an IC50 of 79.4 nM. In addition, the logD in data set [4] is 3.
For `Cc1cc(NC(=O)C2CCCO2)nn1Cc1cc(Cl)ccc1OCc1ccccc1` (stereo not given) the same measures were 39.8 nM and more than 3.7.
As for `Cc1cc(C(=O)NCc2ccncc2)nn1Cc1cc(Cl)ccc1OCc1ccccc1`, in data set [3], the IC50 is 79.4 nM. In data set [4], this compound gave a pH-dependent lipophilicity (logD) of more than 3.7.
For `Cc1cc(C(N)=O)nn1Cc1cc(Cl)ccc1OCC(C)C` the same measures were 126 nM and 3.1.
For `Cc1cc(C(=O)O)nn1Cc1cc(Cl)ccc1OCc1ccccc1` the same measures were 10 nM and 1.
As usually defined, the half-life is the time in which the quantity being followed falls by half. The low end stands for fast loss, the high end for slow loss. Turning to `Cc1cc(NC(=O)Cc2ccccc2)nn1Cc1cc(Cl)ccc1OCc1ccccc1`, the half-life in data set [5] is 2.9 h. Besides, in data set [1], the clearance is 59 mL/min/kg. The Vd in data set [2] was 7.5 L/kg. This compound also showed an IC50 in data set [3] of 12.6 nM. This compound also gave a logD in data set [4] of more than 3.7.
For `Cc1cc(NC(=O)Cc2ccccn2)nn1Cc1cc(Cl)ccc1OCc1ccccc1`, the IC50 in data set [3] is 20 nM. The compound also had a log distribution coefficient (logD) in data set [4] of more than 3.7.
For `Cc1cc(C(=O)Nc2ccccn2)nn1Cc1cc(Cl)ccc1OCc1ccccc1` the same measures were 126 nM and more than 3.7.
For `Cc1cc(NC(=O)Cc2cccnc2)nn1Cc1cc(Cl)ccc1OCc1ccccc1` the same measures were 39.8 nM and more than 3.7.
On to `O=C(Cc1ccccc1)Nc1ccn(Cc2cc(Cl)ccc2OCc2ccccc2)n1`, for which the half-inhibitory concentration (IC50) in data set [3] was 158 nM.
As to `Cc1cc(C(=O)NC(C)C)nn1Cc1cc(Cl)ccc1OCc1ccccc1`, in data set [3], the IC50 was 126 nM. Moreover, the logD in data set [4] was more than 3.7.
The matching figures for `CNC(=O)c1cc(C)n(Cc2cc(Cl)ccc2OCc2ccccc2)n1`: 100 nM and more than 3.7.
The matching figures for `Cc1cc(NC(=O)OC(C)C)nn1Cc1cc(Cl)ccc1OCC(C)C`: 50.1 nM and more than 3.7.
In data set [4], `Cc1cc(C(=O)O)nn1Cc1cc(Br)ccc1OCc1ccccc1` showed a log distribution coefficient (logD) of 1.2.
In data set [5], `Cc1cc(NC(=O)C2CCCCC2)nn1Cc1cc(Cl)ccc1OCC(C)C` had a half-life of 1.7 h. In addition, in data set [1], the clearance stood at 68 mL/min/kg. The Vd in data set [2] is 3.5 L/kg. Further, the 50% inhibitory concentration (IC50) in data set [3] is 31.6 nM. This compound also returned a logD in data set [4] of more than 3.7.
Turning to `CCOC(=O)Nc1cc(C)n(Cc2cc(Cl)ccc2OCc2ccccc2)n1`, in data set [3], the 50% inhibitory concentration (IC50) was 79.4 nM. Moreover, the pH-dependent lipophilicity (logD) in data set [4] is more than 3.7.
Regarding `Cc1cc(NC(=O)C2CCCC2)nn1Cc1cc(Cl)ccc1OCC(C)C`, the 50% inhibitory concentration (IC50) in data set [3] was 25.1 nM. The compound further had a logD in data set [4] of more than 3.7.
The matching figures for `COC(=O)Nc1cc(C)n(Cc2cc(Cl)ccc2OCc2ccccc2)n1`: 200 nM and more than 3.7.
Take `Cc1ccc(-c2cc(Cl)ccc2OCc2ccccc2)n1-c1cccc(C(=O)O)c1`: in data set [4], the log distribution coefficient (logD) was 2.5.
For `Cc1cc(C(=O)NN2CCOCC2)nn1Cc1cc(Cl)ccc1OCC(C)C`, in data set [3], the half-inhibitory concentration (IC50) is 251 nM. The logD in data set [4] is 3.1.
As for `O=C(Cc1ccccn1)Nc1ccn(Cc2cc(Cl)ccc2OCc2ccccc2)n1`, the concentration for half-maximal inhibition (IC50) in data set [3] was 398 nM.
Consider `CC(=O)Nc1cc(C)n(Cc2cc(Cl)ccc2OCc2ccccc2)n1`, for which the IC50 in data set [3] was 316 nM. Moreover, the logD in data set [4] was more than 3.7.
In turn, `Cc1cc(NC(=O)OC(C)(C)C)nn1Cc1cc(Cl)ccc1OCC(C)C` gave an IC50 in data set [3] of 31.6 nM. The compound further showed a logD in data set [4] of more than 3.7.
For `Cc1cc(NC(=O)C(F)(F)c2ccccn2)nn1Cc1cc(Cl)ccc1OCc1ccccc1` the same measures were 25.1 nM and 3.1.
On to `Cc1cc(NC(=O)C2CCOC2)nn1Cc1cc(Cl)ccc1OCc1ccccc1` (stereo not given), for which the IC50 in data set [3] is 39.8 nM. Besides, the logD in data set [4] was more than 3.7.
In turn, `Cc1cc(NC(=O)c2c(F)cccc2F)nn1Cc1cc(Cl)ccc1OCc1ccccc1` had an IC50 in data set [3] of 12.6 nM. Also, the log distribution coefficient (logD) in data set [4] was more than 3.7.
For `Cc1cc(NC(=O)CC2CCCCC2)nn1Cc1cc(Cl)ccc1OCc1ccccc1` the same measures were 6.31 nM and 3.2.
The matching figures for `Cc1cc(NC(=O)Cc2ccncc2)nn1Cc1cc(Cl)ccc1OCc1ccccc1`: 50.1 nM and more than 3.7.
For `Cc1cc(C(=O)Nc2ccccc2)nn1Cc1cc(Cl)ccc1OCc1ccccc1` the same measures were 39.8 nM and more than 3.7.
Regarding `Cc1cc(C(=O)Nc2c(F)cccc2F)nn1Cc1cc(Cl)ccc1OCc1ccccc1`, the concentration for half-maximal inhibition (IC50) in data set [3] is 10 nM. In data set [4], the logD came to 3.7.
`Cc1cc(NC(=O)O[C@H]2CCOC2)nn1Cc1cc(Cl)ccc1OCc1ccccc1` had a half-life in data set [5] of 0.8 h. Also, the clearance in data set [1] was 86 mL/min/kg. Further, the Vd in data set [2] was determined as 3.7 L/kg. Further, the IC50 in data set [3] is 79.4 nM. In addition, the logD in data set [4] came to 2.7.
Regarding `Cc1cc(C(N)=O)nn1Cc1cc(Cl)ccc1OCc1ccccc1`, the half-inhibitory concentration (IC50) in data set [3] is 126 nM. This compound came in with a log distribution coefficient (logD) in data set [4] of 3.7.
As for `Cc1cc(NC(=O)C(C)(C)c2ccccn2)nn1Cc1cc(Cl)ccc1OCc1ccccc1`, the IC50 in data set [3] is 15.8 nM. The compound further had a pH-dependent lipophilicity (logD) in data set [4] of more than 3.7.
